These results are taken from ChEMBL document CHEMBL4382192, “Discovery of a potent dual ALK and EGFR T790M inhibitor” (Eur J Med Chem, 2017).

Series [1] concerns Tyrosine-protein kinase ABL1 (Homo sapiens), P00519 [T315I]. Briefly: Binding affinity to human non-phosphorylated ABL1 T315I mutant (S229 to K512 residues) expressed in mammalian expression system assessed as residual binding level at 1 uM by Kinomescan method relative to control. In outline: (§1)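 Kinome-wide selectivity panel run by the KINOMEscan method, with the test compound at a single concentration of 1 μM. Wild-type and mutant kinases were profiled in the same screen.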

Series [2] concerns the target Aurora kinase B (Homo sapiens) (UniProt Q96GD4). Briefly: Binding affinity to wild-type human partial length AURKB (D25 to A303 residues) expressed in mammalian expression system assessed as residual binding level at 1 uM by Kinomescan method relative to control.
Series [3] has as its target Calcium/calmodulin-dependent protein kinase type II subunit alpha (Homo sapiens) (UniProt Q9UQM7). Briefly: Binding affinity to wild-type human partial length CAMK2A (M1 to K328 residues) expressed in bacterial expression system assessed as residual binding level at 1 uM by Kinomescan method relative to control.
Series [4] addresses Dual specificity tyrosine-phosphorylation-regulated kinase 1A (Homo sapiens) (UniProt Q13627). Briefly: Binding affinity to wild-type human partial length DYRK1A (H129 to S509 residues) expressed in mammalian expression system assessed as residual binding level at 1 uM by Kinomescan method relative to control.
Series [5] addresses Ephrin type-A receptor 2 (Homo sapiens) (UniProt P29317). Briefly: Binding affinity to wild-type human partial length EPHA2 (T593 to V891 residues) expressed in bacterial expression system assessed as residual binding level at 1 uM by Kinomescan method relative to control.
Series [6] has as its target Vascular endothelial growth factor receptor 1 (Homo sapiens) (UniProt P17948). Briefly: Binding affinity to wild-type human partial length FLT1 (R781 to F1239 residues) expressed in bacterial expression system assessed as residual binding level at 1 uM by Kinomescan method relative to control.
In series [7] the target is G protein-coupled receptor kinase 3 (Homo sapiens) (UniProt P35626). As to the kind of experiment: Binding affinity to wild-type human full length GRK3 (M1 to L688 residues) expressed in mammalian expression system assessed as residual binding level at 1 uM by Kinomescan method relative to control. Put shortly: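 Single-point kinome-wide KINOMEscan binding panel, test compound at 1 μM, run by the provider's standard protocol.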

Series [8] has as its target Insulin-like growth factor 1 receptor (Homo sapiens) (UniProt P08069). Briefly: Binding affinity to wild-type human partial length IGF1R (L972 to D1294 residues) expressed in bacterial expression system assessed as residual binding level at 1 uM by Kinomescan method relative to control.
Series [9] concerns the target Insulin receptor-related protein (Homo sapiens) (UniProt P14616). As to the kind of experiment: Binding affinity to wild-type human partial length INSRR (R950 to E1278 residues) expressed in bacterial expression system assessed as residual binding level at 1 uM by Kinomescan method relative to control.
Series [10] deals with Leucine-rich repeat serine/threonine-protein kinase 2 (Homo sapiens), Q5S007 [G2019S]. Briefly: Binding affinity to human partial length LRRK2 G2019S mutant (H970 to E2527 residues) expressed in mammalian expression system assessed as residual binding level at 1 uM by Kinomescan method relative to control. Put shortly:
as §1

Series [11] concerns the target Mitogen-activated protein kinase kinase kinase 15 (Homo sapiens) (UniProt Q6ZN16). Briefly: Binding affinity to wild-type human partial length MAP3K15 (T625 to L932 residues) expressed in mammalian expression system assessed as residual binding level at 1 uM by Kinomescan method relative to control.
Series [12] has as its target Serine/threonine-protein kinase Nek9 (Homo sapiens) (UniProt Q8TD19). As to the kind of experiment: Binding affinity to wild-type human partial length NEK9 (P32 to R328 residues) expressed in bacterial expression system assessed as residual binding level at 1 uM by Kinomescan method relative to control.
In series [13] the target is Serine/threonine-protein kinase PAK 2 (Homo sapiens) (UniProt Q13177). Briefly: Binding affinity to wild-type human partial length PAK2 (P151 to R525 residues) expressed in bacterial expression system assessed as residual binding level at 1 uM by Kinomescan method relative to control.
Series [14] has as its target Platelet-derived growth factor receptor beta (Homo sapiens) (UniProt P09619). As to the kind of experiment: Binding affinity to wild-type human partial length PDGFRB (V582 to Y1009 residues) expressed in bacterial expression system assessed as residual binding level at 1 uM by Kinomescan method relative to control.
Series [15] has as its system Phosphatidylinositol 4,5-bisphosphate 3-kinase catalytic subunit alpha isoform (Homo sapiens), P42336 [I800L]. As to the kind of experiment: Binding affinity to human partial length PIK3CA I800L mutant (R108 to N1068 residues) expressed in mammalian expression system assessed as residual binding level at 1 uM by Kinomescan method relative to control.
Series [16] has as its target Phosphatidylinositol 4,5-bisphosphate 3-kinase catalytic subunit beta isoform (Homo sapiens) (UniProt P42338). Briefly: Binding affinity to wild-type human partial length PIK3CB (P118 to S1070 residues) expressed in mammalian expression system assessed as residual binding level at 1 uM by Kinomescan method relative to control.
Series [17] deals with Phosphatidylinositol 4,5-bisphosphate 3-kinase catalytic subunit gamma isoform (Homo sapiens) (UniProt P48736). Briefly: Binding affinity to wild-type human partial length PIK3CG (S144 to A1102 residues) expressed in mammalian expression system assessed as residual binding level at 1 uM by Kinomescan method relative to control.
The target of series [18] is Phosphatidylinositol 5-phosphate 4-kinase type-2 gamma (Homo sapiens) (UniProt Q8TBX8). As to the kind of experiment: Binding affinity to wild-type human partial length PIP5K2C (M1 to A421 residues) expressed in mammalian expression system assessed as residual binding level at 1 uM by Kinomescan method relative to control.
For series [19], the target named is Receptor-interacting serine/threonine-protein kinase 4 (Homo sapiens) (UniProt P57078). Briefly: Binding affinity to wild-type human partial length RIPK4 (M1 to V303 residues) expressed in mammalian expression system assessed as residual binding level at 1 uM by Kinomescan method relative to control.
Series [20] addresses Ribosomal protein S6 kinase alpha-1 (Homo sapiens) (UniProt Q15418). Briefly: Binding affinity to wild-type human partial length C-terminal RSK1 kinase domain 2 (P360 to L681 residues) expressed in bacterial expression system assessed as residual binding level at 1 uM by Kinomescan method relative to control.
In series [21] the target is Ribosomal protein S6 kinase alpha-6 (Homo sapiens) (UniProt Q9UK32). As to the kind of experiment: Binding affinity to wild-type human partial length N-terminal RSK4 kinase domain 1 (M1 to E397 residues) expressed in mammalian expression system assessed as residual binding level at 1 uM by Kinomescan method relative to control.
Series [22] concerns the target STE20/SPS1-related proline-alanine-rich protein kinase (Homo sapiens) (UniProt Q9UEW8). As to the kind of experiment: Binding affinity to wild-type human partial length STK39 (P43 to I357 residues) expressed in mammalian expression system assessed as residual binding level at 1 uM by Kinomescan method relative to control.
For series [23], the target named is CYP2D6 (Homo sapiens, UniProt P10635). As to the kind of experiment: Residual activity of CYP2D6 in human liver microsomes at 10 uM using dextromethorphan O-demethylase as substrate preincubated for 5 mins followed by NADPH addition measured after 15 mins by LC/MS/MS analysis relative to control. Particulars: probe dextromethorphan (O-demethylation). In general terms: Microsomes from liver hold many membrane-bound enzymes, among them those of drug oxidation.

Ribosomal protein S6 kinase alpha-6 (Homo sapiens), sequence (Q9UK32 whole entry, the tested form may be a part): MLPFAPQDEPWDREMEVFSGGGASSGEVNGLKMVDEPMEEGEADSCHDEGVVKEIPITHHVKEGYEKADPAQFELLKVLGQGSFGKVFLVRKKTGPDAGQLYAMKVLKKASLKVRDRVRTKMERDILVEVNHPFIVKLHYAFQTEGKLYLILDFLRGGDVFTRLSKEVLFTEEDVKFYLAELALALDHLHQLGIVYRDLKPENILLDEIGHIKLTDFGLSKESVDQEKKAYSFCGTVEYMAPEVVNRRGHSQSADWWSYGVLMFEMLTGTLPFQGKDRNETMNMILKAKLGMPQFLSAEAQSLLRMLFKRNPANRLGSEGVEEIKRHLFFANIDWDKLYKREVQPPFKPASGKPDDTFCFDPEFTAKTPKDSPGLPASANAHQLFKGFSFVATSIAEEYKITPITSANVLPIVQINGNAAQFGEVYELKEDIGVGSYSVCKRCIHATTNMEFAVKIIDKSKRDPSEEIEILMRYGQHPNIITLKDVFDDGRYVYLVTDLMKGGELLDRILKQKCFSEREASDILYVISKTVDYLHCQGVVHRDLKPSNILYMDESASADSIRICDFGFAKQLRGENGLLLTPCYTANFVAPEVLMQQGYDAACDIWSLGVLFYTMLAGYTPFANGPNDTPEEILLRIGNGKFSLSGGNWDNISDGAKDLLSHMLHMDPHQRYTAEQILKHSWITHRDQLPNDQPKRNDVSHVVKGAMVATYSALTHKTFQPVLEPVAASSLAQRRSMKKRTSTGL
Insulin receptor-related protein (Homo sapiens), sequence (P14616 27-742 limits assumed): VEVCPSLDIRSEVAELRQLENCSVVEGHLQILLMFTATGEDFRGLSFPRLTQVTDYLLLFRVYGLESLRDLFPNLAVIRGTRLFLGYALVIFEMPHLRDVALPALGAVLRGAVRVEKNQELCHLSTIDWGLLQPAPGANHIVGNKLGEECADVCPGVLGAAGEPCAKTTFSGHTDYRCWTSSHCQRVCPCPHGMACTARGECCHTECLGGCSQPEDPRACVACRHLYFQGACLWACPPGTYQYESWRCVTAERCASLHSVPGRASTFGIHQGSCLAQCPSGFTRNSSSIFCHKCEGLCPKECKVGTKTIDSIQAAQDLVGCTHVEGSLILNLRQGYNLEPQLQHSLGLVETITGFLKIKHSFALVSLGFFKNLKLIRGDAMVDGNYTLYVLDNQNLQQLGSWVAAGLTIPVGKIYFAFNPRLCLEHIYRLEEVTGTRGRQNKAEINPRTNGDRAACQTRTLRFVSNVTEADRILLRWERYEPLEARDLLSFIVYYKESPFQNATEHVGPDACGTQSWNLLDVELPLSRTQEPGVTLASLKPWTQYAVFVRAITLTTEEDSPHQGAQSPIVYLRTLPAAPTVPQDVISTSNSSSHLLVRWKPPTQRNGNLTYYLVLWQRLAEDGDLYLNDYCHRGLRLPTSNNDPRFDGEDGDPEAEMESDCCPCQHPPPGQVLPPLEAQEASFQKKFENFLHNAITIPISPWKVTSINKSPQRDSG
Insulin receptor-related protein (Homo sapiens), sequence (P14616 747-1297 limits assumed): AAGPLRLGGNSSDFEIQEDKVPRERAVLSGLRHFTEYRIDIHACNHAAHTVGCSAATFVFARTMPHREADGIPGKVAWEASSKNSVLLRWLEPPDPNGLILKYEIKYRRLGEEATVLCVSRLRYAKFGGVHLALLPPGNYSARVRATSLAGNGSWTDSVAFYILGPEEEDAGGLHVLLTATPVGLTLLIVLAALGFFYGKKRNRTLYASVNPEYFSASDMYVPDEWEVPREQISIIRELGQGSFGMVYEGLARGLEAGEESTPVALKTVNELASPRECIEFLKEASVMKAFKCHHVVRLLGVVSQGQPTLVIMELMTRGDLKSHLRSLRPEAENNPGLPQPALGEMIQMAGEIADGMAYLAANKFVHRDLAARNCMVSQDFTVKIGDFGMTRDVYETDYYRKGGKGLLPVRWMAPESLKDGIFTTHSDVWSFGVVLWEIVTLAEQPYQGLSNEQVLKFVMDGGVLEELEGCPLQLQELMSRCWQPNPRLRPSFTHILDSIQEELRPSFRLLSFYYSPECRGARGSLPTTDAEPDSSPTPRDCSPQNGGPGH
G protein-coupled receptor kinase 3 (Homo sapiens), sequence (P35626 whole entry, the tested form may be a part): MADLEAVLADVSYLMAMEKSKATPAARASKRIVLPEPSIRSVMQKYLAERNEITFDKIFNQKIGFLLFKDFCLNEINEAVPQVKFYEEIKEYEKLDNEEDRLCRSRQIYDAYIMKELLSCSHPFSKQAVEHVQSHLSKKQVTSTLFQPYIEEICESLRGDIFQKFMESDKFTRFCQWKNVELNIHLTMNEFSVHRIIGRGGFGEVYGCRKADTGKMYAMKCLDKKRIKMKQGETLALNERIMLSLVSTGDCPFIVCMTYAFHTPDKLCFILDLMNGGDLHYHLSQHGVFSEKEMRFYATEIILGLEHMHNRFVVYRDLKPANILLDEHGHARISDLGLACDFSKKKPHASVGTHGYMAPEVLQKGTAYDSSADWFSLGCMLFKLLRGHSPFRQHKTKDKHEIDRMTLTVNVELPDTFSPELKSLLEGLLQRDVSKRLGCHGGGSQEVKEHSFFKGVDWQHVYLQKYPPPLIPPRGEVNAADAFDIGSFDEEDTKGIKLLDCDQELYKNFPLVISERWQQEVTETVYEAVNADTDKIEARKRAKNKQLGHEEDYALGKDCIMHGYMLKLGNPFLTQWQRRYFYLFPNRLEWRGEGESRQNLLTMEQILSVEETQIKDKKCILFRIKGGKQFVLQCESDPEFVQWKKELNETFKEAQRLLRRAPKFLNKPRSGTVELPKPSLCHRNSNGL
Serine/threonine-protein kinase Nek9 (Homo sapiens), sequence (Q8TD19 whole entry, the tested form may be a part): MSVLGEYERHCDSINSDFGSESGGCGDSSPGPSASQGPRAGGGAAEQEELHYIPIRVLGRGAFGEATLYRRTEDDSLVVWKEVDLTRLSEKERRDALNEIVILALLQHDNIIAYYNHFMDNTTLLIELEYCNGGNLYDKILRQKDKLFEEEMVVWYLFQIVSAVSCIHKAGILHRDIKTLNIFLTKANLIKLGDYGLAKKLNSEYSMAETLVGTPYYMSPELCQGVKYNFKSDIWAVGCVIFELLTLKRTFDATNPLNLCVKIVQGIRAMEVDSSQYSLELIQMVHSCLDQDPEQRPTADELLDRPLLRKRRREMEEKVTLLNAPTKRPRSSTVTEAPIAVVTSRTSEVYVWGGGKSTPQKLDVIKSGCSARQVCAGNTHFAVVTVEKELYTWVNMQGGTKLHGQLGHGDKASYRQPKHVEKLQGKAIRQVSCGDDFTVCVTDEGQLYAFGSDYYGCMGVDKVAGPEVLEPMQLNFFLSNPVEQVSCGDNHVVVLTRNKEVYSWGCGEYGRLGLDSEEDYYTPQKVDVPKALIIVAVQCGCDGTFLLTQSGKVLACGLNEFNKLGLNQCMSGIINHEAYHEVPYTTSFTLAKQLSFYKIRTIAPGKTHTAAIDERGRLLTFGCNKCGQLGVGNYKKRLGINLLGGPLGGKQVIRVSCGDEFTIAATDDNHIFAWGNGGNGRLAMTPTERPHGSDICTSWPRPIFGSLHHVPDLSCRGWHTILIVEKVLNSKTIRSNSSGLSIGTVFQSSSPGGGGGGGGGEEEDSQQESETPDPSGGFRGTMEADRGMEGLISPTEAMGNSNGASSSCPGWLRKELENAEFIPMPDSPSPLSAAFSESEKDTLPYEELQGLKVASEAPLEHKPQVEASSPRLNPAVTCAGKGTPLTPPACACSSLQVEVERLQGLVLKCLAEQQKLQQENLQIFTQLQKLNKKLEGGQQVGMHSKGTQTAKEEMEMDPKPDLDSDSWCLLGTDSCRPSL
Serine/threonine-protein kinase PAK 2 (Homo sapiens), sequence (Q13177 whole entry, the tested form may be a part): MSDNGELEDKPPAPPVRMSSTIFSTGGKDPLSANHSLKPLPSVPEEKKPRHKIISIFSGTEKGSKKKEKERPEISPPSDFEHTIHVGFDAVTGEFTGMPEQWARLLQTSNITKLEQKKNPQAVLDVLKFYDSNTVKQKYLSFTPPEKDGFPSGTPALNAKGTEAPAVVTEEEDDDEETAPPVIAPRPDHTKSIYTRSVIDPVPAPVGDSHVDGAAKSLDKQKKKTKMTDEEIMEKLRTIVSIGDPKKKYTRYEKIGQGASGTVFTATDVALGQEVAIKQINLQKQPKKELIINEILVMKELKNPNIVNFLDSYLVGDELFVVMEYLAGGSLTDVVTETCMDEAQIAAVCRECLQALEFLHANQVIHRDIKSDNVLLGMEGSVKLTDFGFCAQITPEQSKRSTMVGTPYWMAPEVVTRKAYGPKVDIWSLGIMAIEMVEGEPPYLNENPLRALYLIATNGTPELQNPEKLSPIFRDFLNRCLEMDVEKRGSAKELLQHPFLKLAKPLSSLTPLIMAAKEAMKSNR
Receptor-interacting serine/threonine-protein kinase 4 (Homo sapiens), sequence (P57078 whole entry, the tested form may be a part): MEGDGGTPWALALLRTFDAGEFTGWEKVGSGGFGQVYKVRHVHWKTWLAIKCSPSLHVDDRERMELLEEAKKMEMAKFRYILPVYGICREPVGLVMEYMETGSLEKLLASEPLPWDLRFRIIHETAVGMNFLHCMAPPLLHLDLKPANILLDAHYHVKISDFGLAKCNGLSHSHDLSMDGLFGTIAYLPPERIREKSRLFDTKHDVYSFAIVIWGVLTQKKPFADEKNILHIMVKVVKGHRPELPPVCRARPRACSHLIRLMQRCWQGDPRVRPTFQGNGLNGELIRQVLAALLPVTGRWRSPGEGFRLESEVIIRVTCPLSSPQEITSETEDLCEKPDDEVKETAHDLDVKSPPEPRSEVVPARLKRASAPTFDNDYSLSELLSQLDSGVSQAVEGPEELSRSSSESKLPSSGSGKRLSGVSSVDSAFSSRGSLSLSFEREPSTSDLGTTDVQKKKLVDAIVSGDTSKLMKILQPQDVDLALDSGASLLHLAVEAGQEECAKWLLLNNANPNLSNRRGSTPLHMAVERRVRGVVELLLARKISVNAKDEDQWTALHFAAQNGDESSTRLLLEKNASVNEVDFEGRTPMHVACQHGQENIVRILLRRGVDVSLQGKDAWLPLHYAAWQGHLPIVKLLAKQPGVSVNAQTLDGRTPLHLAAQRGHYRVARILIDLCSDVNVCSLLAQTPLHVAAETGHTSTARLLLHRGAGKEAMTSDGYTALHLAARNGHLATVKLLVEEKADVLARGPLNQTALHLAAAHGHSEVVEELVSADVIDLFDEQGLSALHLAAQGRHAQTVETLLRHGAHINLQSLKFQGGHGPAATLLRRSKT

With `C=CC(=O)Nc1cc(Nc2ncc(Cl)c(Nc3ccccc3S(=O)(=O)C(C)C)n2)c(OC)cc1N(C)CCN(C)C`, the Activity came to 0.9% in [1]; 39% in [2]; 18% in series [3]; 71% in series [4]; 75% in series [5]; 47% in [6]. In addition, the Activity in series [7] was found to be 100%; in [8], 0.55%; in series [9], 0.25%; in series [10], 0.95%; in [11] it was 45%; in series [12], 70%. Also, the Activity in series [13] was 62%; in series [14], 43%; in series [15] it was 81%; in series [16] it was 100%; in [17], 98%; in series [18], 90%. The Activity in series [19] is 72%; in series [20] it was 44%; in series [21], 15%; in series [22], 20%. This molecule also showed an Activity at […], 10 µM in series [23] of 90%.
